CYP2C9 activ: increases human cytochrome P450 2C9 activity | 96,000 compounds, 1.4% hits | recombinant CYP2C9, luciferin-H conversion, luminescence; active compounds read high; factor 1 = untreated enzyme, 0 = blocked | activation factor at 5 µM | P11712;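 active means activation factor of 2 or more for CYP2C9 at a 5 µM dose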
CYP2C19 inhib: human CYP2C19 inhibition; CYP2C19 Supersomes, luciferin-H EGE luminescence, 30 min; inhibition, % at 5 µM; 96,000 compounds, 21% hits;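 active means CYP2C19 inhibition above a set limit at 5 µM in the primary screen, cut at about 50% in these data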
Target sequence (P33261 whole entry, looked up): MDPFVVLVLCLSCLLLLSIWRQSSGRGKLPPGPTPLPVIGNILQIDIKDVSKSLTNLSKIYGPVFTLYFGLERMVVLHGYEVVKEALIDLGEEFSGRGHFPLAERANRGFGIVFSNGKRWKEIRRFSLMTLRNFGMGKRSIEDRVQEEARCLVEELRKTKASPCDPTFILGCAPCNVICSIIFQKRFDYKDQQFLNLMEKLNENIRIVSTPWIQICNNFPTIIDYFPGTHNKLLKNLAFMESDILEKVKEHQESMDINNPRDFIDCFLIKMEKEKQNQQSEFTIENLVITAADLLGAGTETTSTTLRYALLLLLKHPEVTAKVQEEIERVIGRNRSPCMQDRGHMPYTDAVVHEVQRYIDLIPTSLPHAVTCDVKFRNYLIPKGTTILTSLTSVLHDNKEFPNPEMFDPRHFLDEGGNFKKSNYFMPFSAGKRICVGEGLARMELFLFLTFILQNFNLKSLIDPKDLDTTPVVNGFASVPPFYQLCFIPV
CYP2C19 act: increases human CYP2C19 enzyme activity; P33261; recombinant CYP2C19, luciferin-H EGE luminescence; active compounds read high; 0 = fully inhibited enzyme, 1 = untreated enzyme; activation factor at 5 µM; 96,000 tested, under 10 active;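 active means activation factor of at least 2 at 5 µM in the primary screen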
Cav3 T inh: inhibitors of human Cav3.2 T-type calcium channel; O95180; Cav3.2-expressing cells, Fluo-4 calcium fluorescence FDSS; active compounds read low; B-score at 10 µM; 100,000 compounds, 4% hits; AID 449739;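 active means single-dose well whose peak fluorescence ratio is a statistical outlier from its plate by either plate-standardised score or position-corrected B-score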
HIV Rev-RRE inh: disrupts HIV-1 Rev binding to RRE RNA; P05866; Rev peptide-RRE RNA binding, FRET; inhibition, % at 8 µM; 97,000 compounds, 0.79% hits; AID 704;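 active means inhibition above the screen-wide mean plus 3 SD, cut at about 35% in these data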
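Test system – labelled RRE RNA duplex and labelled Rev peptide · Reagent – labelled Rev peptide · Doses – one concentration, 8 µM nominal · Incubation – 5 + 15 min at 25 °C · Signal – FRET fluorescence readout · Read-out basis – % inhibition of FRET ratio versus controls · Control set – DMSO wells as 0% and neomycin B wells as 100% inhibition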
CYP2C9 inh: human CYP2C9 inhibition | inhibition, % at 5 µM | P11712 | 96,000 compounds, 20% hits | AID 777 | CYP2C9 Supersomes, luciferin-H conversion, luminescence;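 active means blocking of liver enzyme CYP2C9 beyond about 50% at 5 µM, limit read from the data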
Large screens that a line does not name were inactive. Shown are actives, neighbours in structure and some others; about 27% of the full set was active somewhere.

C/C(N)=C(/C#N)C(=O)CSc1nnc(Nc2ccccc2C)s1	CYP2C19 inhib 60
Cc1ccc(OC(C)C)c(CN(CCO)CCO)c1	none
Cc1ccc(C)c(NC(=O)CSc2nnc(CSc3nc(C)cc(C)n3)n2Cc2ccco2)c1	CYP2C9 inh 51 (no result: HIV Rev-RRE inh)
COC(=O)c1cnn2c(C(F)(F)F)cc(-c3ccc(F)cc3)nc12	none
COc1ccc(OC)c([C@@H]2OCCC=C[C@H]2C)c1	none (no result: CYP2C9 activ, CYP2C19 inhib, CYP2C19 act, HIV Rev-RRE inh, CYP2C9 inh)
COC(=O)c1ccccc1NC(=O)C1CC(=O)N(C2CCCCC2)C1 (configuration not stated)	CYP2C19 inhib 66, CYP2C9 inh 59 (no result: HIV Rev-RRE inh)
COCCn1nnnc1C(c1ccccc1)N1CCN(Cc2ccc3c(c2)OCO3)CC1 (configuration not stated)	none (no result: Cav3 T inh, HIV Rev-RRE inh)
O=C(CCCOc1ccccc1)Nc1cccnc1	none (no result: CYP2C9 activ, CYP2C19 inhib, CYP2C19 act, CYP2C9 inh)
O=C(Nc1ccccc1)c1ccc(F)c(S(=O)(=O)N2CCOCC2)c1	CYP2C19 inhib 57, CYP2C9 inh 56 (no result: Cav3 T inh, HIV Rev-RRE inh)
COc1ccc(NC2CC(=O)NC2=O)cc1 (configuration not stated)	none
COc1ccccc1NC(=O)C1(C)Cc2ccccc2C(=O)O1 (configuration not stated)	CYP2C9 activ 2.3 (no result: HIV Rev-RRE inh)
O=C(NC1CCCCCCC1)c1cnccn1	CYP2C19 inhib 63
CCO[C@@H]1OC(C(=O)NC2CC2)=C[C@H](c2coc3ccccc3c2=O)[C@H]1CCCO	none (no result: CYP2C9 activ, CYP2C19 inhib, CYP2C19 act, HIV Rev-RRE inh, CYP2C9 inh)
CC(Sc1ccccc1)C(=O)Nc1ccc(N2CCOCC2)cc1 (configuration not stated)	none
O=C(CCCc1ccccc1)Nc1cccnc1	CYP2C19 inhib 75, CYP2C9 inh 50
COc1cccc(C(=O)N2CCN(c3ncccn3)CC2)c1	CYP2C19 inhib 70
COc1ccc(C(=O)CSc2nnnn2Cc2ccccc2)cc1	CYP2C19 inhib 59.9
Cc1nn(-c2ccccc2)c2nc(N)c(C#N)c(-c3ccc(F)cc3)c12	CYP2C9 inh 84.0
O=C(c1cccs1)N(Cc1cccc(Cl)c1)C1CCS(=O)(=O)C1 (configuration not stated)	none
COC(=O)C1=C[C@@H](C(=O)OC)[C@@H]2C3=C(C(=O)[C@@]2(C)NC(=O)c2ccccc2)[C@H](c2ccccc2)n2c(=O)n(-c4ccccc4)c(=O)n2[C@@H]3C1	none (no result: CYP2C9 activ, CYP2C19 inhib, CYP2C19 act, HIV Rev-RRE inh, CYP2C9 inh)
O=C(NC1CC2CCCC(C1)N2C(=O)Nc1ccc(Cl)c(C(F)(F)F)c1)C1CC1 (configuration not stated)	Cav3 T inh -5.7
COc1ccc(-c2nnn(CC(=O)N(Cc3cccs3)C(C)C(=O)NC3CCCC3)n2)cc1OC (configuration not stated)	CYP2C19 inhib 57, CYP2C9 inh 52
COc1ccc(Cc2nc(C(=O)Nc3ccccc3)cs2)cc1	CYP2C19 inhib 88.5, Cav3 T inh -3.78, CYP2C9 inh 90.5
CCc1cccc(OCCCCNCCOC)c1	none
CCOc1ccccc1-c1nn2c(Cc3ccccc3)nnc2s1	CYP2C19 inhib 54.4 (no result: HIV Rev-RRE inh)
CCCOc1ccc(C(=O)C(CN2CCOCC2)c2ccccc2)cc1 (configuration not stated)	none (no result: CYP2C9 activ, CYP2C19 inhib, CYP2C19 act, CYP2C9 inh)
COc1ccc(Oc2coc3c(CN4CCOCC4)c(O)ccc3c2=O)cc1	none
CCCN(CCO)Cc1ccc(Br)cc1	none
COc1ccc(/C=C\C(=O)c2c(O)ccc3c(C)cc(=O)oc23)cc1OC	CYP2C19 inhib 67.8
O=C(Nc1ccnc(-c2cccnc2)n1)c1ccccc1Cl	none
O=C(c1nc(-c2ccccc2)n(-c2ccccc2)n1)N1CCCCCC1	none
CCOc1cc(N2CCOCC2)c(OCC)cc1NC(=O)c1ccc(=O)n(Cc2ccccc2)n1	none (no result: Cav3 T inh, HIV Rev-RRE inh)
CS(=O)(=O)Nc1nnc(Cc2ccccc2)s1	none (no result: CYP2C9 activ, CYP2C19 inhib, CYP2C19 act, CYP2C9 inh)
CN1CC(c2ccccn2)C2(SC(=S)N(Cc3ccccc3)C2=O)C12C(=O)Nc1ccccc12 (configuration not stated)	Cav3 T inh -4.8

Screening data as filed in PubChem.
